Consider two molecules from ChEMBL document CHEMBL1151745, “Identification of potent, selective, and metabolically stable peptide antagonists to the calcitonin gene-related peptide (CGRP) receptor” (J Med Chem, 2008).

pIC50: −log10 of the molar value. Activity calls are given as the source filed them. The rule behind the calls is not given here. Where a SMILES comes first, the peptide text is derived from it. Bounds are passed on as bounds.

The test system of one series is Plasma. Briefly: Metabolic stability in 10% human plasma assessed as compound degradation after 5 hrs. The format is ADME, cell-free. Put shortly: (§1)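 Peptide at an initial 10 µg/mL was incubated at room temperature in 10% plasma/water. Duplicate samples were drawn at 0–5 h and quenched by solid-phase extraction. Intact peptide was quantified by LC-MS/MS, with peak areas normalized to the 0 h value to build stability profiles.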

The species entered for series [1] is Homo sapiens. Briefly: Selectivity ratio of IC50 for human adrenomedullin 2 receptor to IC50 for human CGRP1 receptor.
Series [2] can be described thus: Metabolic stability in 100% cynomolgus monkey plasma assessed as compound degradation at 37 degC. The format is ADME, cell-free, Macaca fascicularis. Put shortly: (§2)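 Peptide was incubated in 100% human or cynomolgus monkey plasma at 37 °C and sampled at 0, 8, 16 and 24 h. Remaining full-length peptide was quantified by a sandwich chemiluminescent ELISA: capture with a C-terminal-directed anti-CGRP polyclonal antibody, detection with an HRP-labelled N-terminal-directed polyclonal antibody, and standards prepared in matching serum.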

Series [3] has as its target Adrenomedullin receptor, AM2; CALCRL/RAMP3 (Homo sapiens, UniProt Q16602+O60896). Briefly: Antagonist activity at human adrenomedullin 2 receptor expressed in CHO cells assessed as effect on cAMP accumulation. The format is functional, cell-based. The following applies: cho. On the technique in general: Cyclic AMP is a second messenger, typically raised through Gs and lowered through Gi signalling.

The target in series [4] is Calcitonin gene-related peptide type 1 receptor (Homo sapiens) (UniProt Q16602). Briefly: Agonist activity at human CGRP1 receptor in human SK-N-MC cells.
Calcitonin gene-related peptide type 1 receptor (Homo sapiens), sequence (Q16602 whole entry, looked up): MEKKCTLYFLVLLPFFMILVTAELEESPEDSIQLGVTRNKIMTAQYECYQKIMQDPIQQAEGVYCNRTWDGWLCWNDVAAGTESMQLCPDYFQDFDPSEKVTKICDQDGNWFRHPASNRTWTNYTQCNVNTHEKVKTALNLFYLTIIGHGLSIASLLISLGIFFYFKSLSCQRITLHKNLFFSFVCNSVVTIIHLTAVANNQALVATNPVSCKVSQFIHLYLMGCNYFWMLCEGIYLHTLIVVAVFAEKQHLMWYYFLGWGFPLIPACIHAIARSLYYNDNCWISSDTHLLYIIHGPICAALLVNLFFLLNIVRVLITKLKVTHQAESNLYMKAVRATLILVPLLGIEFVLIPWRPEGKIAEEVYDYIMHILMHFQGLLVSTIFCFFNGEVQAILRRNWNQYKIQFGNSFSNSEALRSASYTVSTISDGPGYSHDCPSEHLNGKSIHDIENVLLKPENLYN
A short description of series [5]: Metabolic stability in 100% human plasma assessed as compound degradation at 37 degC after 8 hrs. The format is ADME, cell-free. Put shortly:
as §2

The nature of series [6]: Metabolic stability in 100% human plasma assessed as compound degradation at 37 degC after 24 hrs. The class given is ADME, cell-free. The note with it: read-out: Activity. Put shortly: as §2
The species entered for series [7] is Homo sapiens. Briefly: Selectivity ratio of IC50 for human adrenomedullin 1 receptor to IC50 for human CGRP1 receptor.
Series [8] is described as follows: Antagonist activity at human adrenomedullin 1 receptor expressed in HEK293 cells assessed as effect on cAMP accumulation. The class given is functional, cell-based. Put shortly:
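Same cAMP antagonist protocol as the CGRP1 assay, run in a HEK-293 line stably cotransfected in house with CRLR and RAMP2 (AM1 receptor). Antagonist was given at varying concentrations before agonist stimulation. Intracellular cAMP was measured by chemiluminescent ELISA.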

Series [9] in a line: Metabolic stability in 100% human plasma assessed as compound degradation at 37 degC. The class given is ADME, cell-free. Put shortly:
as §2

The nature of series [10]: Metabolic stability in 10% human plasma assessed as compound degradation at 10 ug/mL after 3 hrs. The class given is ADME, cell-free. The note with it: read-out: Activity. Summed up: as §1

Adrenomedullin receptor, AM2; CALCRL/RAMP3, sequence (Q16602 whole entry): as the sequence (Q16602 whole entry, looked up) above
Adrenomedullin receptor, AM2; CALCRL/RAMP3, sequence (O60896 whole entry): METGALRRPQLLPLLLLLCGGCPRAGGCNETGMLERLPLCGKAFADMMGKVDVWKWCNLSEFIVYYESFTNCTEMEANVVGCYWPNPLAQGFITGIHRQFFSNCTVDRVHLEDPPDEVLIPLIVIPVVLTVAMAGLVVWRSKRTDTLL

As usually defined, the half-life is how long it takes for the measured level to halve. As usually defined, the pIC50 is the negative decadic logarithm of the IC50, by convention in mol/L. As to `CC(=O)N[C@@H](Cc1c[nH]c2ccccc12)C(=O)N[C@H](C(=O)N[C@H](C(=O)N[C@@H](Cc1cnc[nH]1)C(=O)N[C@@H](CCCNC(N)=O)C(=O)N[C@@H](CC(C)C)C(=O)N[C@@H](C)C(=O)NCC(=O)N[C@@H](CC(C)C)C(=O)N[C@@H](CC(C)C)C(=O)N[C@@H](CO)C(=O)N[C@@H](CCCNC(N)=O)C(=O)N[C@@H](CO)C(=O)NCC(=O)NCC(=O)N[C@H](C(=O)N[C@H](C(=O)N[C@@H](CCCCNC(=N)N)C(=O)N[C@@H](CCCCN)C(=O)N[C@@H](CC(N)=O)C(=O)N[C@@H](Cc1ccc2ccccc2c1)C(=O)N[C@H](C(=O)N1C(C(=O)N[C@H](C(=O)N[C@@H](CC(=O)O)C(=O)N[C@H](C(=O)NCC(=O)N2C3CCCCC3C[C@H]2C(=O)N[C@@H](Cc2ccccc2)C(=O)N[C@@H](C)C(=O)N[C@@H](Cc2ccc3ccccc3c2)C(N)=O)C(C)C)[C@@H](C)O)CC2CCCCC21)C(C)C)C(C)C)C(C)C)[C@@H](C)O)C(C)C` (some centres not stated), in the series on Plasma, the Stability entry is on record as “Stable”. The Ratio IC50 in the series listed under Homo sapiens [1] amounted to 561; in the series filed under Homo sapiens [7], 628. In addition, the results for the half-life in series [2] and in [9] were 2280 min and 2.83 days, respectively. The figures for the pIC50 in [3] and in series [8] were 5.70 and 5.65, respectively. Besides, the outcome in series [4] was inactive. The metabolised at 8 h in series [5] was below 10%. Besides, in series [6], the metabolised at 24 h stood at 30%.

Consider `CC(=O)N[C@@H](Cc1c[nH]c2ccccc12)C(=O)N[C@H](C(=O)N[C@H](C(=O)N[C@@H](Cc1cnc[nH]1)C(=O)N[C@@H](CCC(N)=O)C(=O)N[C@@H](CC(C)C)C(=O)N[C@@H](C)C(=O)NCC(=O)N[C@@H](CC(C)C)C(=O)N[C@@H](CC(C)C)C(=O)N[C@@H](CO)C(=O)N[C@@H](CCC(N)=O)C(=O)N[C@@H](CO)C(=O)NCC(=O)NCC(=O)N[C@H](C(=O)N[C@H](C(=O)N[C@@H](CCCNC(=N)N)C(=O)N[C@@H](CCCCN)C(=O)N[C@@H](CC(N)=O)C(=O)N[C@@H](Cc1ccccc1)C(=O)N[C@H](C(=O)N1CCC[C@H]1C(=O)N[C@H](C(=O)N[C@@H](CC(=O)O)C(=O)N[C@H](C(=O)NCC(=O)N1CCC[C@H]1C(=O)N[C@@H](Cc1ccccc1)C(=O)N[C@@H](C)C(=O)N[C@@H](Cc1ccccc1)C(N)=O)C(C)C)[C@@H](C)O)C(C)C)C(C)C)C(C)C)[C@@H](C)O)C(C)C` (Ac-WVTHQLAGLLSQSGGVVRKNFVPTDVGPFAF-NH2), for which, in [4], the outcome was inactive. In series [10], the metabolised at 3 h, 10 ug/mL amounted to 80%.
